Results published in ChEMBL document CHEMBL1145402, “Discovery of potent and muscle selective androgen receptor modulators through scaffold modifications” (J Med Chem, 2007).

Assays:
Androgen receptor [1] = target: T1, Androgen receptor (Homo sapiens, UniProt P10275); assay: Displacement of [3H]DHT from androgen receptor expressed in MDA-MB-453 cells; format: cell-based
T1 sequence (P10275 whole entry): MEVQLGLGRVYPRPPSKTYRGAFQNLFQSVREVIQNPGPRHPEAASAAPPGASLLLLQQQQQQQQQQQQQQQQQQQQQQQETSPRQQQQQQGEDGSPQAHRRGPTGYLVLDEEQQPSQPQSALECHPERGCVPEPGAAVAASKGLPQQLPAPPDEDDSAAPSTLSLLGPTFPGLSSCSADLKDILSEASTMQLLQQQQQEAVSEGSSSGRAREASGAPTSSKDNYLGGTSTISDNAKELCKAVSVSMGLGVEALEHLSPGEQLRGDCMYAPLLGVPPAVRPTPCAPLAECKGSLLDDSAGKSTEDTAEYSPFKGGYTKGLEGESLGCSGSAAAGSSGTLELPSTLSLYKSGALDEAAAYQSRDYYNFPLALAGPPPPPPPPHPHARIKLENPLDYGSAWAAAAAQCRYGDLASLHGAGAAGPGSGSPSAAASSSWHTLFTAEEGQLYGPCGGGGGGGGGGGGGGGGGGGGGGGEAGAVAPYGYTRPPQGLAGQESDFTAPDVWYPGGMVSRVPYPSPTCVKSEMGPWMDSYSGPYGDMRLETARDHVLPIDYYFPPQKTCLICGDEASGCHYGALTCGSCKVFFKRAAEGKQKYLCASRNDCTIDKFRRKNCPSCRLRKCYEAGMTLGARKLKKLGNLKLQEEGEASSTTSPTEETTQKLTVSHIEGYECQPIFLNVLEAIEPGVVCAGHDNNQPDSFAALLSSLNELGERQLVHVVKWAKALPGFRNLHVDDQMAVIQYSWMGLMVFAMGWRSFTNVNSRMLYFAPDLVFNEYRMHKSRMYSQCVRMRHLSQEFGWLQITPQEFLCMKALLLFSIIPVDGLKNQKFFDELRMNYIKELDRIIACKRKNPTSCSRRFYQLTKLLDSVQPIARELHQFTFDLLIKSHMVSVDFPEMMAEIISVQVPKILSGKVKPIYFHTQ

Androgen receptor [2] = target: T1, Androgen receptor; assay: Agonist activity at androgen receptor expressed in C2C12 mouse cells by luciferase reporter transactivation assay; format: functional, cell-based
Rattus norvegicus [3] = assay: Stimulation of ventral prostate tissue weight in Sprague-Dawley rat at 1 mg/kg, po after 14 days; format: functional, Prostate gland
Summary of the method: (§1)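 Mature male rats were castrated two weeks before treatment. Compound was given […] once daily for two weeks, then levator ani muscle and ventral prostate were weighed. Weights are expressed as percent of a sham-operated, vehicle-treated intact control group, ±SEM.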

Rattus norvegicus [4] = assay: Stimulation of levator ani muscle weight in Sprague-Dawley rat at 1 mg/kg, po after 14 days; format: functional; summary of the method: as §1
Rattus norvegicus [5] = assay: Stimulation of levator ani muscle weight in Sprague-Dawley rat at 0.3 mg/kg, sc after 14 days; format: functional; settings: route subcutaneous
Summary of the method: (§2)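 Mature male rats were castrated two weeks before dosing. Testosterone propionate was given subcutaneously for two weeks, then levator ani muscle and ventral prostate were weighed. Weights are expressed as percent of a sham-operated, vehicle-treated intact control group, ±SEM.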

Rattus norvegicus [6] = assay: Stimulation of ventral prostate tissue weight in Sprague-Dawley rat at 0.3 mg/kg, sc after 14 days; format: functional, Prostate gland; settings: route subcutaneous; summary of the method: as §2

SMILES | Ki (Androgen receptor [1]) [nM] | EC50 (Androgen receptor [2]) [nM] | further results
CC[C@@H]1[C@@H]2[C@@H](O)CCN2C(=O)N1c1ccc(C#N)c(Cl)c1C | 1.6 | 7.1 | 
Cc1c(N2C(=O)N3CC[C@H](O)[C@H]3[C@@H]2C(F)(F)F)ccc(C#N)c1Cl | 0.9 | 2.5 | 
Cc1c(N2C[C@@H]3[C@H](O)CC[C@@H]3C2=O)ccc(C#N)c1Cl |  | 20 | Activity (Rattus norvegicus [3]): 6%; Activity (Rattus norvegicus [4]): 45%
Cc1c(N2C(=O)N3CC[C@H](O)[C@H]3[C@H]2C(F)(F)F)ccc(C#N)c1Cl | 1.9 | 48 | 
CC[C@@H]1[C@@H]2[C@H](O)CCN2C(=O)N1c1ccc(C#N)c(Cl)c1C | 2.3 | 7.4 | 
Cc1c(N2C(=O)N3CC[C@@H](O)[C@H]3[C@H]2C(C)C)ccc(C#N)c1Cl | 23 | 108 | 
CC1=C(c2ccc(C#N)c(Cl)c2C)C(=O)N2CC[C@H](O)[C@@H]12 |  | 2 | 
CCC(=O)O[C@H]1CC[C@H]2[C@@H]3CCC4=CC(=O)CC[C@]4(C)[C@H]3CC[C@]12C [TESTOSTERONE PROPIONATE] |  |  | Activity (Rattus norvegicus [5]): 70%; Activity (Rattus norvegicus [6]): 68%
